Measurements taken from ChEMBL document CHEMBL1157649, “Cytotoxic 2-benzylidene-6-(nitrobenzylidene)cyclohexanones which display substantially greater toxicity for neoplasms than non-malignant cells” (Bioorg Med Chem, 2010).

Legend:
[1] = Cytotoxicity against human HGF cells after 24 hrs; assay type: cell-based; conditions: for CC50: hgf, 24 h; for CC50 at 24 h: HGF cells
How it was run: (§1)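 Cells (HGF gingival fibroblasts, HPC pulp cells, HPLF periodontal ligament fibroblasts, HSC-2 and HSC-4 squamous carcinoma, HL-60 promyelocytic leukemia) were exposed to graded concentrations for 24 h, up to a maximum of 400 μM. CC50 is the concentration reducing viable cell number by 50%, taken from dose–response curves. Values are from duplicate determinations differing by less than 5%.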

[2] = tested on: HL-60; assay: Cytotoxicity against human HL60 cells after 24 hrs; assay type: functional; conditions: HL-60, 24 h; how it was run: as §1
[3] = Cytotoxicity against human HPC cells after 24 hrs; assay type: cell-based; conditions: for CC50: hpc, 24 h; for CC50 at 24 h: HPC cells; how it was run: as §1
[4] = tested on: Mus musculus; assay: Toxicity in mouse assessed as induction of mortality at 30 to 300 mg/kg, ip; assay type: organism-based; design: dose 30-300 mg/kg, route intraperitoneal; conditions: in vivo
[5] = tested on: Mus musculus; assay: Neurotoxicity in mouse assessed at 30 to 300 mg/kg, ip after 4 hrs; assay type: toxicity, organism-based; design: dose 30-300 mg/kg, route intraperitoneal; conditions: in vivo
How it was run: (§2)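 Mice received 30, 100 or 300 mg/kg intraperitoneally and were examined at 0.5 and 4 h for mortality and neurological deficit, following NINDS screening protocols. Results were recorded as the number of mice showing a deficit over the number treated per dose.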

[6] = tested on: Mus musculus; assay: Neurotoxicity in mouse assessed at 30 to 300 mg/kg, ip after 0.5 hrs; assay type: toxicity, organism-based; design: dose 30-300 mg/kg, route intraperitoneal; conditions: in vivo; how it was run: as §2
[7] = tested on: HSC-2; assay: Cytotoxicity against human HSC2 cells after 24 hrs; assay type: functional; conditions: HSC-2, 24 h; how it was run: as §1
[8] = Cytotoxicity against human HPLF cells after 24 hrs; assay type: cell-based; conditions: for CC50: hplf, 24 h; for CC50 at 24 h: HPLF cells; how it was run: as §1
[9] = Partition coefficient, log P of the compound; assay type: physicochemical; conditions: octanol/water
[10] = tested on: HSC-4; assay: Cytotoxicity against human HSC4 cells after 24 hrs; assay type: functional; conditions: HSC-4, 24 h; how it was run: as §1
[11] = tested on: HSC-2; assay: Selectivity index, ratio of CC50 for human normal cells to CC50 for human HSC2 cells; assay type: functional
How it was run: (§3)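 The index is the average CC50 toward the three normal cell types (HGF, HPC, HPLF) divided by the CC50 toward the indicated malignant line.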

[12] = tested on: HSC-4; assay: Selectivity index, ratio of CC50 for human normal cells to CC50 for human HSC4 cells; assay type: functional; how it was run: as §3
[13] = tested on: HL-60; assay: Selectivity index, ratio of CC50 for human normal cells to CC50 for human HL60 cells; assay type: functional; how it was run: as §3

Compound	CC50 [1] [µM]	CC50 [2] [µM]	CC50 [3] [µM]	Activity [4]	Activity [5]	Activity [6]	CC50 [7] [µM]	CC50 [8] [µM]	logP [9]	CC50 [10] [µM]	Selectivity Index [11]	Selectivity Index [12]	Selectivity Index [13]	CC50 at 24 h [1] [µM]	CC50 at 24 h [3] [µM]	CC50 at 24 h [8] [µM]
COc1ccc(/C=C2\CCC/C(=C\c3ccccc3[N+](=O)[O-])C2=O)cc1	> 400	26	> 400	Non-toxic	Non-toxic	Non-toxic	11	386	4.76	24	–	–	–	–	–	–
O=C1/C(=C/c2ccc(F)cc2)CCC/C1=C\c1cccc([N+](=O)[O-])c1	42	1	38	Non-toxic	–	–	2.2	36	5.07	2.5	–	–	–	–	–	–
COc1cc(/C=C2\CCC/C(=C\c3cccc([N+](=O)[O-])c3)C2=O)cc(OC)c1OC	336	59	> 400	Non-toxic	Non-toxic	Non-toxic	73	> 400	4.53	92	>5.2	>4.1	>6.4	–	–	–
O=C1/C(=C/c2ccc(Cl)cc2)CCC/C1=C\c1ccc([N+](=O)[O-])cc1	–	4.1	–	Non-toxic	Non-toxic	Non-toxic	1.5	–	5.6	2.7	193	107	71	191	345	332
COc1ccc(/C=C2\CCC/C(=C\c3ccc([N+](=O)[O-])cc3)C2=O)cc1	–	> 400	–	Non-toxic	Non-toxic	Non-toxic	> 400	–	4.98	> 400	1	1	1	> 400	> 400	> 400
CN(C)c1ccc(/C=C2\CCC/C(=C\c3cccc([N+](=O)[O-])c3)C2=O)cc1	> 400	30	> 400	Non-toxic	–	–	32	> 400	5	71	–	–	–	–	–	–
COc1cc(/C=C2\CCC/C(=C\c3ccccc3[N+](=O)[O-])C2=O)cc(OC)c1OC	44	3	35	Non-toxic	Non-toxic	Non-toxic	5.9	79	4.33	6.5	9	8.2	18	–	–	–
O=C1CCCC/C1=C\c1ccccc1[N+](=O)[O-]	218	27	117	Non-toxic	–	–	28	103	–	29	5.2	5	5.4	–	–	–
COc1cc(OC)c(OC)cc1/C=C1\CCC/C(=C\c2ccc([N+](=O)[O-])cc2)C1=O	> 400	400	> 400	Non-toxic	–	–	67	> 400	–	250	>6	>1.6	1	–	–	–
O=C1/C(=C/c2ccc(Cl)cc2)CCC/C1=C\c1cccc([N+](=O)[O-])c1	39	3.2	18	–	–	–	2.2	38	5.58	2.3	15	14	10	–	–	–
O=C1/C(=C/c2ccc(F)cc2)CCC/C1=C\c1ccccc1[N+](=O)[O-]	82	3	11	Non-toxic	Non-toxic	Non-toxic	2.7	67	–	2.2	–	–	–	–	–	–
COc1cc(/C=C2\CCC/C(=C\c3ccc([N+](=O)[O-])cc3)C2=O)cc(OC)c1OC	–	1.1	–	Non-toxic	–	–	0.76	–	4.56	1.5	466	236	322	336	347	378
O=C1CCCC/C1=C\c1cccc([N+](=O)[O-])c1	74	5.8	49	Non-toxic	–	–	6.6	56	–	18	9.1	3.3	10	–	–	–
Cc1ccc(/C=C2\CCC/C(=C\c3ccccc3[N+](=O)[O-])C2=O)cc1	> 400	11	> 400	–	–	–	11	> 400	5.15	40	>36	>10	>36	–	–	–
O=C1/C(=C/c2ccccc2)CCC/C1=C\c1ccccc1[N+](=O)[O-]	93	3.7	16	Non-toxic	Non-toxic	Non-toxic	3.8	26	4.7	3.2	12	14	12	–	–	–
COc1ccc(/C=C2\CCC/C(=C\c3cccc([N+](=O)[O-])c3)C2=O)cc1	> 400	7.2	33	Non-toxic	–	–	4.8	354	4.96	11	>55	>24	>36	–	–	–
COc1ccc(/C=C2\CCC/C(=C\c3ccc([N+](=O)[O-])cc3)C2=O)c(OC)c1OC	> 400	> 400	> 400	Non-toxic	Non-toxic	Non-toxic	> 400	> 400	–	> 400	1	1	1	–	–	–
O=C1/C(=C/c2ccccc2)CCC/C1=C\c1cccc([N+](=O)[O-])c1	25	3	14	Non-toxic	–	–	3.7	18	4.9	2.4	5.1	7.9	6.3	–	–	–
Cc1ccc(/C=C2\CCC/C(=C\c3ccc([N+](=O)[O-])cc3)C2=O)cc1	> 400	27	92	Non-toxic	–	–	6.6	348	5.38	13	>42	>22	>10	–	–	–
O=C1/C(=C/c2ccc(F)cc2)CCC/C1=C\c1ccc([N+](=O)[O-])cc1	326	32	> 400	Non-toxic	–	–	19	> 400	5.09	15	–	–	–	–	–	–
CN(C)c1ccc(/C=C2\CCC/C(=C\c3ccc([N+](=O)[O-])cc3)C2=O)cc1	> 400	> 400	> 400	Non-toxic	–	–	11	> 400	5.03	> 400	–	–	–	–	–	–
COc1cc(OC)c(/C=C2\CCC/C(=C\c3ccc([N+](=O)[O-])cc3)C2=O)c(OC)c1	> 400	11	> 400	Non-toxic	Non-toxic	Non-toxic	> 400	> 400	–	> 400	1	1	>36	–	–	–
CN(C)c1ccc(/C=C2\CCC/C(=C\c3ccccc3[N+](=O)[O-])C2=O)cc1	> 400	> 400	> 400	–	–	–	> 400	> 400	4.8	> 400	1	1	1	–	–	–
O=C1/C(=C/c2ccccc2)CCC/C1=C\c1ccc([N+](=O)[O-])cc1	371	20	123	Non-toxic	Non-toxic	Non-toxic	4.9	282	4.93	9.2	53	28	13	–	–	–
